Assay results from PubChem BioAssay.
Calls of active or inactive are those of the source.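 Rule for the calls, unless noted: active = inhibition at or above 50% at 10 µM; inactive = inhibition below 50%.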

Columns and labels:
[1] = inhibitors of TNFa-induced NFkB p65 translocation, primary screen, imaging, HUVEC, MLSMR starter and 10KST1 sets (AID 438;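 active = inhibition above 20% together with a positive visual image hit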;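 note: compound added about 3h40 before a 20 min TNFalpha stimulation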;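 for inhibition: signal is the nuclear over cytoplasmic p65 intensity ratio per well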); details: HUVEC TNFa-induced p65 nuclear translocation; cell count: measured here: nuclei count (cytotoxicity indicator), at 2.08 µM; inhibition: at 2 µM, stronger effect = higher value, 0% TNFa-plus-vehicle, 100% no-TNFa wells
[2] = reduction of polyQ htt aggregates in cells – imaging, exon1htt(103Q)mCFP cells, high-content imaging, primary screen (AID 483;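 active = visual image review flags a hit and inhibition of aggregation exceeds 20%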;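 note: compound exposure lasted 3 days before fixation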;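 for nuclei count: percent of the per-plate median nuclei count of sample wells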); details: exon1htt(103Q)mCFP cell line, aggregate imaging, at 2 µM; inhibition of aggregation: stronger effect = higher value; nuclei count: measured here: cell count, toxicity
[3] = endothelial E-selectin expression blockers – imaging, HUVEC, immunofluorescence, MLSMR starter and 10KST1 sets, primary screen (AID 487;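 active = visually confirmed hit in the image check and inhibition above 20%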;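 for inhibition: signal is fraction of cell area covered by stained E-selectin grains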;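 for nuclei count: 100% = median nuclei count of all wells on the same plate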); details: HUVEC TNFalpha-induced E-selectin immunofluorescence imaging, at 2 µM; inhibition: stronger effect = higher value; nuclei count: measured here: cell number, toxicity
[4] = biological target: Voltage-gated potassium channel subunit beta-2 (Rattus norvegicus) (UniProt P62483); test: inhibitors of rat Kvbeta2 reductase activity – biochemical, NADPH fluorescence, primary screen (AID 622;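 active = fluorescence slope higher than the sample average by over 3 SD, cut at about -0.22 in these data, passing the limit was not always enough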;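 note: slope of raw intensity against log time taken from 70 to 1610 s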); details: recombinant KvBeta, 4-cyanobenzaldehyde reduction, at 10 µM, stronger effect = higher value
[5] = biological target: Voltage-gated potassium channel subunit beta-2 (Rattus norvegicus) (UniProt P62483); test: enhancers of rat Kvbeta2 NADPH turnover – biochemical, NADPH fluorescence, primary screen (AID 623;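 active = NADPH fluorescence slope more negative than the mean of all samples by about 3 SD, 99.7% confidence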;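 note: fluorescence intensity change per second fitted from 20 to 320 s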); details: Recombinant KvBeta, NADPH fluorescence decrease slope, 10 min; at 10 µM; stronger effect = lower value
[6] = biological target: Muscarinic acetylcholine receptor M4 (Homo sapiens) (UniProt P08173); test: M4-linked GIRK flux change, two-sided – cell-based, HEK293 M4/GIRK, thallium flux, BTC-AM, M4 allosteric agonist project, primary screen (AID 625;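 active = fluorescence slope after compound addition differing from the mean of all tested samples at 99.7% confidence, mostly higher but some lower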;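 note: thallium influx through GIRK channels coupled to M4 in HEK293 cells with BTC-AM dye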); details: at 10 µM, actives lie on both sides
Method in brief: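 System: HEK293 cells with M4 receptor and GIRK channels | Incubation: Cells overnight at 37 °C, BTC-AM loading 1 h, reads 2 min total | Technique: Kinetic BTC-AM fluorescence sampled at 1 Hz, 10 s pre-addition baseline | Measure: Post-addition slope, 15–24 s, of baseline-normalized fluorescence | Control set: Carbachol positive, DMSO negative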

[7] = blockers of RIG-like receptor reporter activation – cell-based, Sendai virus stimulus, luciferase, 10K MLSCN set, TLR/RLR signaling modifier project, primary screen (AID 602276); details: HEK293 RL24 IRF3 luciferase reporter, at 10 µM, stronger effect = higher value;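 note: firefly luciferase from ISG56 promoter only with Renilla not read in this screen; 0% = Sendai virus plus DMSO and 100% = medium plus DMSO without virus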
[8] = TLR3 IRF3 reporter activation blockers – cell-based, poly I:C stimulus, luciferase, 10K MLSCN set, primary screen (AID 602277;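 active = inhibition of the reporter signal at or above 50%; inactive = inhibition below 50%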); details: HEK293-TLR3 RL24 IRF3 luciferase reporter, at 10 µM, stronger effect = higher value

Sequence of Voltage-gated potassium channel subunit beta-2 (Rattus norvegicus) (P62483 whole entry, looked up): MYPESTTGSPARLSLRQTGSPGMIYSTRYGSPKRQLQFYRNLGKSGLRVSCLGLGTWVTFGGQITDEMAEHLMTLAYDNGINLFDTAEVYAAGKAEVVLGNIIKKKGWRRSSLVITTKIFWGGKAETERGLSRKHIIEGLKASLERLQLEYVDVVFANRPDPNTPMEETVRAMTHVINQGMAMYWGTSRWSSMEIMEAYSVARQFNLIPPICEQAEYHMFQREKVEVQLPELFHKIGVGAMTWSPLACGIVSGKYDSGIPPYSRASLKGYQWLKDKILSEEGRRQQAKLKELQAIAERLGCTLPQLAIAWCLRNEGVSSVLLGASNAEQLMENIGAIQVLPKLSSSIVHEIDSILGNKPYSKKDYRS
Sequence of Muscarinic acetylcholine receptor M4 (Homo sapiens) (P08173 whole entry, looked up): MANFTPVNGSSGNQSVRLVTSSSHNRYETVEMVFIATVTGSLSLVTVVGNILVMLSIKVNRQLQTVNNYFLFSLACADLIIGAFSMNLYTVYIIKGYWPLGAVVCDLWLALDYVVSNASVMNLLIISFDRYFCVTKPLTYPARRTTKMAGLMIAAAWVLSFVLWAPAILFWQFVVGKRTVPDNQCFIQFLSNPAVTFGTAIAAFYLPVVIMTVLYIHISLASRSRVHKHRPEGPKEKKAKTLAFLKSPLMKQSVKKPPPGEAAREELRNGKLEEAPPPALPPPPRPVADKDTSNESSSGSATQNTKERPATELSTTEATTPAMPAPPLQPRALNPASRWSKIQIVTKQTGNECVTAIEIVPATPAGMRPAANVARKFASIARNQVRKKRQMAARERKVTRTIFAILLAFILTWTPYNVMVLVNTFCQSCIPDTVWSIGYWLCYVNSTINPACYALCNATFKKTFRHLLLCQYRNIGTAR

Row | SMILES | cell count [1] | inhibition [1] | inhibition of aggregation [2] | nuclei count [2] [%] | inhibition [3] | nuclei count [3] [%] | fluorescence slope [4] | NADPH fluorescence slope [5] | fluorescence slope [6] | inhibition [7] | inhibition [8]
1 | NC(=O)C1CCN(CC(=O)N2c3ccccc3CCc3ccccc32)CC1 | 409 | -16.8% (inactive) | -2.8% (inactive) | 107 | -20.9% (inactive) | 154 | -0.587 (inactive) | -5.7e-05 (inactive) | 0.00441 (inactive) | 15.6% (inactive) | 23.9% (inactive)
2 | CC1(C)NC(=O)N(CNc2cc(Cl)ccc2Cl)C1=O | 649 | -17.4% (inactive) | -1.9% (inactive) | 105 | 0.8% (inactive) | 96.7 | -0.435 (inactive) | -0.000384 (inactive) | 0.00524 (inactive) | 10.6% (inactive) | 21.9% (inactive)
3 | CCOC(=O)N1CCN(C(=O)C2CC(=O)N(Cc3ccc(OC)cc3)C2)CC1 (stereo unspecified) | 607 | -14.6% (inactive) | -1.6% (inactive) | 112 | -28.6% (inactive) | 111 | -0.566 (inactive) | -1e-05 (inactive) | 0.0052 (inactive) | 13.3% (inactive) | 18.5% (inactive)
4 | CCOC(=O)c1[nH]c(C)c(C(=O)Nc2ccc(C)c(Cl)c2)c1C | 661 | 0.3% (inactive) | -3.4% (inactive) | 97.4 | -7.5% (inactive) | 96.5 | -0.446 (inactive) | 1.5e-05 (inactive) | 0.00769 (inactive) | 11.7% (inactive) | 11.2% (inactive)
5 | CCS(=O)(=O)Nc1ccc(C(=O)CC2(O)C(=O)Nc3ccccc32)cc1 (stereo unspecified) | 602 | -11.9% (inactive) | -19.6% (inactive) | 110 | 11.8% (inactive) | 107 | -0.521 (inactive) | 0.000137 (inactive) | 0.00663 (inactive) | 14.3% (inactive) | 18.7% (inactive)
6 | CN1CCc2nc(SCC(=O)Nc3ccc(F)cc3)c(C#N)cc2C1 | 646 | -14.8% (inactive) | -16.9% (inactive) | 101 | -75.1% (inactive) | 101 | -0.456 (inactive) | 0.000133 (inactive) | 0.00558 (inactive) | -24.5% (inactive) | -52.9% (inactive)
7 | CCCN(CCC)c1nc2ccccc2n2c(C)nnc12 | 460 | 6.5% (inactive) | -1.5% (inactive) | 76.7 | -77.3% (inactive) | 102 | -0.461 (inactive) | -3.2e-05 (inactive) | 0.00414 (inactive) | 11.6% (inactive) | 11.3% (inactive)
8 | CC(C(=O)OCn1nnc2ccccc2c1=O)N1C(=O)c2ccccc2C1=O (stereo unspecified) | 532 | -15.6% (inactive) | 13.2% (inactive) | 84.6 | 15.7% (inactive) | 76.4 | -0.62 (inactive) | 2e-05 (inactive) | 0.00486 (inactive) | 12.3% (inactive) | 21.1% (inactive)
9 | CC(C(=O)c1ccccc1)n1cnc2ccccc2c1=O (stereo unspecified) | 646 | 6.4% (inactive) | 17.6% (inactive) | 93 | -0.6% (inactive) | 96.9 | -0.525 (inactive) | -1.2e-05 (inactive) | 0.00459 (inactive) | 1.21% (inactive) | 10.7% (inactive)
10 | CC(NO)C(C)(C)NO (stereo unspecified) | 331 | 4.4% (inactive) | -7.5% (inactive) | 101 | -18.8% (inactive) | 126 | -0.493 (inactive) | 9e-05 (inactive) | 0.00819 (inactive) | 3.35% (inactive) | 10.7% (inactive)
11 | O=C(Nc1ccc(N2CCOCC2)cc1)Nc1ccc2nc(-c3ccco3)c(-c3ccco3)nc2c1 | 695 | -0.7% (inactive) | -8.6% (inactive) | 98.1 | -177% (inactive) | 140 | -0.516 (inactive) | -5.3e-05 (inactive) | 0.00225 (inactive) | 38.7% (inactive) | 0.682% (inactive)
